In one experiment the target is YAP1-TEAD4 (Homo sapiens, UniProt Q15561). The experiment in a line: Inhibition of GST-tagged TEAD4 (217 to 434 residues) (unknown origin) expressed in Escherichia coli BL21 (DE3) cells/FAM-labelled YAP1 (60 to 99 residues)(unknown origin) protein-protein interaction preincubated for 24 hrs at 4 degree C with TEAD4 followed by fluorescent labelled YAP1 addition by fluorescence polarization assay. In short, it runs like this: (§1)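 FP: 64 nM TEAD4, TEAD4C367S, TEAD2 or TEAD3, or 250 nM TEAD1, was preincubated with compound for 24 h at 4 °C in PBS with 0.01% Triton X-100. FAM-YAP1 60–99 peptide (disulfide-crosslinked) was then added at 16 nM final. Polarization was read at ex 485/em 535 nm. Percent inhibition was taken relative to no-compound and no-protein controls. The single-point primary screen used 50 μM.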
Sequence of YAP1-TEAD4 (P46937 whole entry, the tested form may be a part): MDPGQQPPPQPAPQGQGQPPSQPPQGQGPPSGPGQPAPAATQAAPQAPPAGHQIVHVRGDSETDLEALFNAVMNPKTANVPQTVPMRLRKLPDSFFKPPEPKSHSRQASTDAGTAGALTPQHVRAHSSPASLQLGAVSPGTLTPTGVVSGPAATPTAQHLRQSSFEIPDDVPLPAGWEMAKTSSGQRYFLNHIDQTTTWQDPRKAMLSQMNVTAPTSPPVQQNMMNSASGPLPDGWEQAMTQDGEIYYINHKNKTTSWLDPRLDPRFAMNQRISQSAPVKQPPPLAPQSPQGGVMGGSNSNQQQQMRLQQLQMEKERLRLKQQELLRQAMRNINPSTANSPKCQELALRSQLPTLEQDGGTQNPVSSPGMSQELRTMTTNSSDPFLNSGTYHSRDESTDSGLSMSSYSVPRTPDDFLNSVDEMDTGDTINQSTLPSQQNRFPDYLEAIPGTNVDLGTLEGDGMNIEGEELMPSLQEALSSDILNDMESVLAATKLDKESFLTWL
Sequence of YAP1-TEAD4 (Q15561 whole entry, the tested form may be a part): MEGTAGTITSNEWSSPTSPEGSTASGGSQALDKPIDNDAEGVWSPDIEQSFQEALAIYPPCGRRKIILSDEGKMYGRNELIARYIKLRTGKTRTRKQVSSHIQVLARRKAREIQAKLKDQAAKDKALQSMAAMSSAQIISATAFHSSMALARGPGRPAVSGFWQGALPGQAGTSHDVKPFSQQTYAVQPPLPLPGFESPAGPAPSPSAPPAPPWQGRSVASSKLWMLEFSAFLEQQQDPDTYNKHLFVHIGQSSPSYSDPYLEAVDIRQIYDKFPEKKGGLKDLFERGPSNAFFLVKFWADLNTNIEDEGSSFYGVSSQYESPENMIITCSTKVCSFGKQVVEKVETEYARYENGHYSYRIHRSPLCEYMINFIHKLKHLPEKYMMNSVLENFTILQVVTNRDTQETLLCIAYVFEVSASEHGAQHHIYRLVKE

Experiment [1] has as its target T1, YAP1-TEAD4 (Homo sapiens) (UniProt P46937+Q15561). The experiment in a line: Covalent inhibition of GST-tagged TEAD4 (217 to 434 residues) (unknown origin) expressed in Escherichia coli BL21 (DE3) cells/FAM-labelled YAP1 (60 to 99 residues)(unknown origin) protein-protein interaction assessed as protein-compound adduct formation at 100 uM incubated for 24 hrs at 4 degree C followed by mass spectrometry analysis. In short, it runs like this: (§2)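 Intact-protein MS: 2.5 μM protein (TEAD4 217–434 with GST cleaved, TEAD4C367S, TEAD1 209–426, TEAD2 217–447 or TEAD3 210–427) incubated with 100 μM compound in PBS for 24 h at 4 °C. Samples were centrifuged to remove precipitate, desalted on a C3 reverse-phase column with a water/acetonitrile 0.1% formic acid gradient, and masses were read by Q-TOF. Adduct peaks were reported as percent.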

The target in experiment [2] is T1, YAP1-TEAD4 (Homo sapiens). The experiment in a line: Covalent inhibition of GST-tagged TEAD4 (217 to 434 residues) (unknown origin) expressed in Escherichia coli BL21 (DE3) cells/FAM-labelled YAP1 (60 to 99 residues)(unknown origin) protein-protein interaction assessed as second protein-compound adduct formation at 100 uM incubated for 24 hrs at 4 degree C followed by mass spectrometry analysis. In short, it runs like this: as §2

The species entered for experiment [3] is Homo sapiens. Description: Inhibition of GST-tagged TEAD4 C367S mutant (unknown origin) expressed in Escherichia coli BL21 (DE3) cells/FAM-labelled YAP1 (60 to 99 residues)(unknown origin) protein-protein interaction preincubated for 24 hrs at 4 degree C with TEAD4 C367S mutant followed by fluorescent labelled YAP1 addition by fluorescence polarization assay. The method, boiled down: as §1

For a further experiment, the system named is S2. The experiment in a line: Inhibition of uPAR (unknown origin) expressed in S2 cells/FAM-labelled alpha-helical peptide AE-147 (unknown origin) protein-protein interaction preincubated for 24 hrs at 4 degree C with uPAR followed by fluorescent labelled AE-147 addition by fluorescence polarization assay. The note with it: Homo sapiens. In short, it runs like this: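 Counter-screen FP: 250 nM uPAR lacking the GPI anchor (from S2 cells) was preincubated with compound for 24 h at 4 °C in PBS with 0.01% Triton X-100. AE-147-FAM peptide was then added at 100 nM final and polarization read at ex 485/em 535 nm.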

Experiment [4] deals with T1, YAP1-TEAD4 (Homo sapiens). Description: Covalent inhibition of GST-tagged TEAD4 (217 to 434 residues) (unknown origin) expressed in Escherichia coli BL21 (DE3) cells/FAM-labelled YAP1 (60 to 99 residues)(unknown origin) protein-protein interaction assessed as additional protein-compound adduct formation at 100 uM incubated for 24 hrs at 4 degree C followed by mass spectrometry analysis. The method, boiled down: as §2

Experiment [5] has as its target T1, YAP1-TEAD4 (Homo sapiens). Description: Inhibition of GST-tagged TEAD4 (217 to 434 residues) (unknown origin) expressed in Escherichia coli BL21 (DE3) cells/FAM-labelled YAP1 (60 to 99 residues)(unknown origin) protein-protein interaction assessed as maximum inhibition at 50 uM preincubated for 24 hrs at 4 degree C with TEAD4 followed by fluorescent labelled YAP1 addition by fluorescence polarization assay. The method, boiled down: as §1

The species entered for experiment [6] is Homo sapiens. The experiment in a line: Covalent inhibition of GST-tagged TEAD4 C367S mutant (unknown origin) expressed in Escherichia coli BL21 (DE3)/FAM-labelled YAP1 (60 to 99 residues)(unknown origin) protein-protein interaction assessed as protein-compound adduct formation at 100 uM incubated for 24 hrs at 4 degree C followed by mass spectrometry analysis. The method, boiled down:
as §2

pIC50: −log10 of the molar value. Calls of active or inactive are those of the source. The calls are words filed in the database; no cut-off is given here. Where only a bound is given, the exact number is not on record here.

The compound `Cc1ccc2c(c1)c1c3n2CCN(C(=O)CCl)C3CCC1` (stereo not given) gave a negative logarithm of the IC50 (pIC50) at YAP1-TEAD4 of 5.70. Further, the percent protein-compound adduct formation in experiment [1] came to 29%; in experiment [4] it was 30%. The percent second protein-compound adduct in experiment [2] amounted to 30%. The inhibition result in the experiment listed under Homo sapiens [3] and in the experiment on S2 was “inactive” each time. Besides, the Imax in experiment [5] was determined as 50%.

At YAP1-TEAD4, `COc1ccc(C2=NN(C(=O)CCl)C(c3nc4ccccc4[nH]3)C2)cc1` (stereo not given) showed a pIC50 of 5.24. Moreover, the percent protein-compound adduct formation in experiment [1] worked out at 38%. In experiment [2], the percent second protein-compound adduct was 30%. Further, the inhibition result in the experiment filed under Homo sapiens [3], in the experiment listed under Homo sapiens [6] and in the experiment on S2 was “inactive” throughout. Also, the Imax in experiment [5] worked out at 45%.

Compound `COc1ccc(C(C(=O)NC2CCCCCC2)N(Cc2ccccc2)C(=O)CCl)cc1` (stereo not given) had a pIC50 at YAP1-TEAD4 of 5.13. Besides, the percent protein-compound adduct formation in experiment [1] amounted to 31%. The inhibition entry in the experiment listed under Homo sapiens [3], in the experiment filed under Homo sapiens [6] and with S2 was “inactive” in each case. The Imax in experiment [5] stood at 49%.

In the case of `COc1ccc(CN(C(=O)CCl)C(C(=O)NC2CCCCC2)c2cccs2)cc1` (stereo not given), the negative logarithm of the IC50 (pIC50) against YAP1-TEAD4 is 4.89. The percent protein-compound adduct formation was 12% in experiment [1] and 30% in experiment [4]. For the same compound, the percent second protein-compound adduct in experiment [2] amounted to 20%. The inhibition result in the experiment listed under Homo sapiens [3], in the experiment filed under Homo sapiens [6] and in the experiment with S2 was “inactive” in each case. In addition, in experiment [5], the Imax was 67%.

Regarding `O=C(CCl)N1N=C(c2cccs2)CC1c1cccs1` (stereo not given), the pIC50 at YAP1-TEAD4 was 5.33. Moreover, in experiment [1], the percent protein-compound adduct formation turned out to be 45%. In addition, the percent second protein-compound adduct in experiment [2] was determined as 9%. In addition, the inhibition entry in the experiment listed under Homo sapiens [3], in the experiment listed under Homo sapiens [6] and in the experiment with S2 was “inactive” throughout. For the same compound, in experiment [5], the Imax was found to be 46%.

`O=C(CCl)N1N=C(c2ccc(Br)cc2)CC1c1ccc(F)cc1` (stereo not given) showed a pIC50 at YAP1-TEAD4 of 5.82. Further, in experiment [1], the percent protein-compound adduct formation worked out at 27%. In addition, the inhibition result in the experiment listed under Homo sapiens [3], in the experiment listed under Homo sapiens [6] and with S2 was “inactive” throughout. In addition, the Imax in experiment [5] was determined as 41%.

Take `Cc1ccc(S(=O)(=O)N2CCN(C(=O)CCl)C2)cc1`: the pIC50 against YAP1-TEAD4 was 5.72. Further, the percent protein-compound adduct formation in experiment [1] came out at 75%. Besides, the percent second protein-compound adduct in experiment [2] came to 25%. Besides, the inhibition result in the experiment listed under Homo sapiens [3] and in the experiment with S2 was “inactive” in each case. The Imax in experiment [5] was 49%.

At YAP1-TEAD4, `O=C(NCCc1ccccc1)C(c1cccs1)N(C(=O)CCl)c1ccc(Cl)cc1` (stereo not given) gave a pIC50 of 5.40. Besides, the percent protein-compound adduct formation in experiment [1] was 15%. The inhibition entry in the experiment listed under Homo sapiens [3], in the experiment filed under Homo sapiens [6] and in the experiment on S2 was “inactive” each time. In addition, the Imax in experiment [5] came out at 40%.

`COc1ccc(C2=NN(C(=O)CCl)C(c3cccc(OC)c3OC)C2)cc1` (stereo not given): the pIC50 against YAP1-TEAD4 is 5.96. Further, the percent protein-compound adduct formation in experiment [1] amounted to 42%. The inhibition result in the experiment listed under Homo sapiens [3], in the experiment filed under Homo sapiens [6] and in the experiment with S2 was “inactive” in each case. Also, the Imax in experiment [5] was determined as 39%.

Consider `O=C(CCl)N1N=C2/C(=C/c3ccco3)CCCC2C1c1ccco1` (stereo not given), for which the negative-log IC50 (pIC50) against YAP1-TEAD4 was 5.11. In addition, in experiment [1], the percent protein-compound adduct formation worked out at 32%. Further, the percent second protein-compound adduct in experiment [2] amounted to 10%. In addition, the inhibition entry in the experiment listed under Homo sapiens [3], in the experiment filed under Homo sapiens [6] and in the experiment on S2 was “inactive” throughout. Also, in experiment [5], the Imax was found to be 67%.

Turning to `Cc1ccc(S(=O)(=O)N2CCN(C(=O)CCl)CC2)cc1C`, the pIC50 on YAP1-TEAD4 is 4.64. For the same compound, the percent protein-compound adduct formation in experiment [1] is 38%. Further, the inhibition result in the experiment listed under Homo sapiens [3] and with S2 was “inactive” in each case. For the same compound, in experiment [5], the Imax turned out to be 48%.

In the case of `O=C(CCl)N1CCN(S(=O)(=O)/C=C/c2ccccc2)CC1`, the negative logarithm of the IC50 (pIC50) against YAP1-TEAD4 is 5.31. In addition, the percent protein-compound adduct formation in experiment [1] came to 73%. In addition, the inhibition entry in the experiment listed under Homo sapiens [3] and in the experiment with S2 was “inactive” each time. For the same compound, in experiment [5], the Imax was determined as 49%.

On YAP1-TEAD4, `COc1ccc(C(C(=O)NCCc2ccccc2)N(Cc2cccs2)C(=O)CCl)cc1` (stereo not given) had a pIC50 of 4.98. Besides, the percent protein-compound adduct formation in experiment [1] is 47%. Also, the inhibition entry in the experiment listed under Homo sapiens [3], in the experiment filed under Homo sapiens [6] and in the experiment on S2 was “inactive” throughout. For the same compound, in experiment [5], the Imax came to 42%.

In turn, `COc1ccc(C(C(=O)NC2CCCCCC2)N(Cc2ccc(C)cc2)C(=O)CCl)cc1` (stereo not given) showed a pIC50 on YAP1-TEAD4 of 5.36. Besides, in experiment [1], the percent protein-compound adduct formation amounted to 25%. Moreover, the inhibition entry in the experiment listed under Homo sapiens [3], in the experiment filed under Homo sapiens [6] and with S2 was “inactive” each time. In experiment [5], the Imax amounted to 36%.

`Cc1ccc(S(=O)(=O)N2CCN(C(=O)CCl)C2c2ccccc2)cc1` (stereo not given): the negative-log IC50 (pIC50) against YAP1-TEAD4 is > 6.00. For the same compound, the percent protein-compound adduct formation in experiment [1] was found to be 52%. Also, the percent second protein-compound adduct in experiment [2] turned out to be 23%. In addition, the inhibition entry in the experiment filed under Homo sapiens [3] and in the experiment with S2 was “inactive” each time. Besides, the Imax in experiment [5] came to 50%.

Take `O=C(CCl)N1N=C(c2ccc(Cl)cc2)CC1c1ccco1` (stereo not given): the pIC50 at YAP1-TEAD4 was 5.22. For the same compound, in experiment [1], the percent protein-compound adduct formation worked out at 64%. In experiment [2], the percent second protein-compound adduct is 18%. Besides, the inhibition entry in the experiment filed under Homo sapiens [3], in the experiment filed under Homo sapiens [6] and in the experiment on S2 was “inactive” each time. The Imax in experiment [5] was found to be 62%.

In turn, `O=C(CCl)N1N=C(c2ccccc2)CC1c1ccccc1` (stereo not given) had a pIC50 against YAP1-TEAD4 of 5.23. Besides, the percent protein-compound adduct formation in experiment [1] was 38%. Also, the percent second protein-compound adduct in experiment [2] turned out to be 21%. Also, the inhibition entry in the experiment listed under Homo sapiens [3], in the experiment filed under Homo sapiens [6] and in the experiment with S2 was “inactive” throughout. Further, the Imax in experiment [5] turned out to be 52%.

Regarding `COc1ccc(CN(C(=O)CCl)C(C(=O)NC2CCCCCC2)c2ccc(OC)cc2)cc1` (stereo not given), on YAP1-TEAD4, the negative-log IC50 (pIC50) is 5.26. In experiment [1], the percent protein-compound adduct formation turned out to be 37%. For the same compound, the inhibition result in the experiment listed under Homo sapiens [3], in the experiment filed under Homo sapiens [6] and in the experiment on S2 was “inactive” each time. Besides, in experiment [5], the Imax came to 45%.

As for `O=C(CCl)N1CCN(S(=O)(=O)c2ccc(Cl)cc2[N+](=O)[O-])CC1`, the percent protein-compound adduct formation in experiment [1] came to 54%. Also, the percent second protein-compound adduct in experiment [2] was 31%. The inhibition entry in the experiment filed under Homo sapiens [3] and in the experiment with S2 was “inactive” in each case.

Consider `COc1ccc(C(C(=O)NC2CCCCCC2)N(Cc2cccs2)C(=O)CCl)cc1` (stereo not given), for which, at YAP1-TEAD4, the pIC50 was 5.32. Moreover, the percent protein-compound adduct formation in experiment [1] worked out at 32%. For the same compound, the inhibition result in the experiment listed under Homo sapiens [3], in the experiment listed under Homo sapiens [6] and in the experiment on S2 was “inactive” in each case. In experiment [5], the Imax is 41%.

`Cc1ccc(C2CC(c3cccs3)=NN2C(=O)CCl)cc1` (stereo not given): on YAP1-TEAD4, the pIC50 was 5.42. Besides, the percent protein-compound adduct formation in experiment [1] amounted to 27%. In addition, the inhibition result in the experiment filed under Homo sapiens [3], in the experiment filed under Homo sapiens [6] and with S2 was “inactive” throughout. Also, the Imax in experiment [5] amounted to 41%.

These data come from ChEMBL document CHEMBL5329172, “Chloroacetamide fragment library screening identifies new scaffolds for covalent inhibition of the TEAD·YAP1 interaction” (RSC Med Chem, 2023).
